Assay results: PMC2818804 (Journal of medicinal chemistry, 2010)
Values after ≈ are worked out from the molar mass of the structure shown.

Key:
[1] = test system: firefly luciferase; test: firefly luciferase counter-assay; format: biochemical
[2] = molecular target: PKM2 (Homo sapiens, UniProt P14618); test: steady-state kinetics of PEP and ADP in the PK-LDH coupled assay; format: biochemical; conditions: in the presence of activator (10 μM); PEP varied
[3] = kinetic solubility analysis; format: physicochemical; conditions: aqueous medium (not further specified)
In short: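 Solubility determined by quantitative nitrogen detection. Three separate experiments; average intra-assay %CV 4.5%.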

[4] = molecular target: hPK, M2 (pyruvate kinase, human M2 isoform, PKM2) (Homo sapiens, UniProt P14618); test: luminescent pyruvate kinase-luciferase coupled assay; format: biochemical; conditions: read-out: hPK, M2 AC50, three separate experiments
Sequence of hPK, M2 (pyruvate kinase, human M2 isoform, PKM2) (P14618 whole entry, canonical isoform): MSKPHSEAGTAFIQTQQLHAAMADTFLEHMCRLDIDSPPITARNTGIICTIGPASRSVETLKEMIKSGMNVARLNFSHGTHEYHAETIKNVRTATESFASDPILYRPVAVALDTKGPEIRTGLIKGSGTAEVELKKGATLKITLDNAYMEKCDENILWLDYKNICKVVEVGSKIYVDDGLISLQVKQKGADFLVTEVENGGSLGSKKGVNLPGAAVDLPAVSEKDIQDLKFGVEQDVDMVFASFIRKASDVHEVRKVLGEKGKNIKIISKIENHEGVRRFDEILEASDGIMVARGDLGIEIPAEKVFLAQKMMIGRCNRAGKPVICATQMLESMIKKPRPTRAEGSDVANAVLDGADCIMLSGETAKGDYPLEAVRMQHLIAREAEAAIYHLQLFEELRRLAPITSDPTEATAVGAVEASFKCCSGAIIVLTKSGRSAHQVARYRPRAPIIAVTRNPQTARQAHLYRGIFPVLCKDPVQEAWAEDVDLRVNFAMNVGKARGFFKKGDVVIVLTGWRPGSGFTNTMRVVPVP

Sequence of PKM2 (P14618 whole entry): as the sequence (P14618 whole entry, canonical isoform) above

Compound | solubility [3] [µg/mL] | further results
COc1ccc(S(=O)(=O)N2CCN(S(=O)(=O)c3ccc4c(c3)OCCO4)CC2)cc1 [compound 2] | – | activation of firefly luciferase [1]: did not activate; Vmax [2]: 265 pmols/min
O=S(=O)(c1ccc2c(c1)OCCO2)N1CCN(S(=O)(=O)c2c(F)cccc2F)CC1 [compound 10] | < 0.5 | –
O=S(=O)(N[C@H]1CC[C@H](NS(=O)(=O)c2c(F)cccc2F)CC1)c1ccc2c(c1)OCCO2 [compound 40] | – | AC50 [4]: 2.11 µM
O=S(=O)(c1ccc2c(c1)OCCO2)N1CCCN(S(=O)(=O)c2c(F)cccc2F)CC1 [compound 34] | 2.7 (≈ 5.69 µM) | –

Further lines, with some results ahead:

solubility [3] [µg/mL] | Compound | further results
15.1 (≈ 32.7 µM) | COc1cc(F)c(S(=O)(=O)N2CCCN(S(=O)(=O)c3cccc(N)c3)CC2)c(F)c1 [compound 57] | –
3 (≈ 7.19 µM) | Nc1cccc(S(=O)(=O)N2CCN(S(=O)(=O)c3c(F)cccc3F)CC2)c1 [compound 56] | –
